Assay results from PMC7263447 (Journal of medicinal chemistry, 2020).
Ends that are not written are not given here. * marks the point of attachment. Dnp = O=[N+]([O-])c1ccc(*)c([N+](=O)[O-])c1

Tests used:
MDA-MB-231 cells [1] = experiment: Antibody recruitment assay, anti-DNP-A488, flow cytometry; format: cell-based, human; settings: 1 μM conjugate, pH 7.4 or 6.0, 25 μg/mL anti-DNP-A488, flow cytometry, n = 3
Summary of the method: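 Conjugate held at 20 μM in 5 mM sodium phosphate pH 9.0 for 1 h at RT, then diluted and pH-adjusted with citrate/PBS. Cells were washed, stained with anti-DNP-A488 rabbit polyclonal for 30 min at 4 °C, fixed in 4% PFA and read by flow cytometry. Values are fold over pH 7.4 antibody-only cells.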

MDA-MB-231 cells [2] = experiment: Antibody recruitment from pooled human serum; format: cell-based; settings: 1 μM conjugate, pH 7.4 or 6.0, 12.5% PHS, FITC-labeled anti-human IgG, n = 3
MDA-MB-231 cells [3] = experiment: Complement-dependent cytotoxicity; format: cell-based, human; settings: 1 μM conjugate, 12.5% PHS, 4 h, LDH release
Summary of the method: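 Cells (240000 MDA-MB-231) were treated in suspension with 1 μM conjugate for 5 min at 37 °C, at pH 7.4 or 6.0. After washing they were opsonised with 25 μg/mL rabbit anti-DNP-KLH (30 min, 4 °C). Pooled human complement serum was added to 12.5% in DMEM for 4 h at 37 °C. Supernatant LDH was assayed in triplicate (30 min RT, 490/680 nm). Cytotoxicity is relative to antibody-only cells without peptide. Mean ± SEM, n = 3–12.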

MDA-MB-231 cells [4] = experiment: Antibody-dependent cellular cytotoxicity with PBMCs; format: cell-based, human
Summary of the method: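 MDA-MB-231 cells (150000) were exposed to the pH-adjusted conjugate for 5 min at 37 °C, at pH 7.4 or 6.0. After washing, they were incubated with unconjugated rabbit anti-DNP-KLH (25 μg/mL, 30 min, 4 °C). Single-donor human PBMCs were added at 50:1 in RPMI 1640 for 4 h at 37 °C. Supernatant LDH was read at 490/680 nm. Cytotoxicity % = (LDH − normal)/normal × 100. Control normal release was effector-only or target-only at pH 7.4.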

MDA-MB-231 cells [5] = experiment: Antibody-dependent cellular cytotoxicity with haNK cells; format: cell-based, human; settings: 500 nM conjugate, anti-DNP antibody, haNK effector:target 5:1, 4 h, LDH release
Summary of the method: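 Targets were 150000 MDA-MB-231 cells, pulsed 5 min at 37 °C at pH 7.4 or 6.0. They were then held with 25 μg/mL rabbit anti-DNP-KLH for 30 min at 4 °C. Effectors were IL-2-maintained F176V CD16+ NK-92 (haNK) cells at 5:1 in MEMα, 4 h, 37 °C. Supernatant LDH was read at 490/680 nm. Lysis % = (LDH − normal)/normal × 100, normal being antibody plus effectors without conjugate. Mean ± SEM, n = 3–12.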

MDA-MB-231 cells [6] = experiment: Toxicity of conjugate alone; format: cell-based, human; settings: ≤10 μM conjugate only, LDH release (Figure S8)

Dnp-KEQNPIYWARYADWLFTTPLLLLELALLVDADEGTG [Conjugate 2]
anti-DNP antibody recruitment (cellular fluorescence) (MDA-MB-231 cells [1]): highest level of cellular fluorescence
antibody recruitment from serum (relative fluorescence) (MDA-MB-231 cells [2]): significant increase in relative fluorescence at pH 6.0 compared to that at pH 7.4
cell lysis (CDC) (MDA-MB-231 cells [3]; pH 6.0, anti-DNP antibody): 10%
toxicity (CDC) (MDA-MB-231 cells [3]; pH 7.4, anti-DNP antibody): no toxicity at all
pH selectivity of PBMC-mediated cell lysis (MDA-MB-231 cells [4]; 1 μM conjugate, anti-DNP antibody, pH 6.0 vs 7.4): ~ 2 fold
cell lysis with mock anti-FITC antibodies or without antibodies (PBMCs) (MDA-MB-231 cells [4]; control, mock anti-FITC antibodies or no antibodies prior to PBMCs (Figure S7A)): cell lysis was not observed
cell lysis (ADCC, haNK cells), maximum efficacy (MDA-MB-231 cells [5]): ~ 40%
cell lysis by conjugate only (MDA-MB-231 cells [6]): cell lysis was not observed
